Test results: article PMC3068229 (Biochemistry, 2011)

Assays:
annexin A1 [1] = target: T1, annexin A1 (Mus musculus, UniProt P10107); assay: SPR, carbohydrates flowed over annexin A1 immobilized on NTA chips; assay type: binding; conditions: annexin A1 1 µM immobilized
T1 sequence (P10107 1-346): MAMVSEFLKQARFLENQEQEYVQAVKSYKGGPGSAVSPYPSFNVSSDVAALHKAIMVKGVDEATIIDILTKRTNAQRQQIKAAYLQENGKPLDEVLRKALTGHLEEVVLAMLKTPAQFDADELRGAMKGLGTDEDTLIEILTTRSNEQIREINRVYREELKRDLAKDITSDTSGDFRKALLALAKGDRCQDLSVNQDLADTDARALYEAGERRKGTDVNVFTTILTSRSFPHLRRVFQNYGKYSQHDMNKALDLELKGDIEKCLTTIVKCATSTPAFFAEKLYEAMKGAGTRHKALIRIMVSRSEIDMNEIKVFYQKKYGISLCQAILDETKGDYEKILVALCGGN
Method in brief: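 The NTA chip was primed with 500 μM NiCl2 in HBS-EP running buffer (10 mM HEPES pH 7.4, 150 mM NaCl, 50 μM EDTA, 0.05% Tween-20), then His-tagged mouse annexin A1 (1 μM) was captured. Test glycans, either free glycosaminoglycans or polyacrylamide-coupled glycans at 5 or 50 μg/mL, or buffer alone, were injected for 3 min in HBS-N with 1 mM CaCl2 and 1 mM MgCl2. After dissociation, the chip was regenerated with 35 mM EDTA.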

annexin A1 [2] = target: T1, annexin A1; assay: Glycan array; assay type: binding; conditions: annexin A1-His 0.2 mg/ml, 2 mM CaCl2, 2 mM MgCl2, fluorescence (RFU)
Method in brief: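 Recombinant full-length mouse annexin A1 with a C-terminal His6 tag was expressed in E. coli BL21(DE3) with 1 mM IPTG induction, purified on Ni-NTA and dialysed into 20 mM Tris pH 7.9 with 250 mM NaCl. The array was probed with 0.2 mg/mL protein in TBS-CM (pH 7.4) containing 1% BSA and 0.05% Tween-20, for 60 min at room temperature in a humid chamber. Read-out was mean RFU of 6 replicates after dropping the highest and lowest values.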

Compound: CO[C@H]1O[C@H](COS(=O)(=O)O)[C@@H](O[C@@H]2O[C@@H](C(=O)O)[C@@H](O[C@H]3O[C@H](COS(=O)(=O)O)[C@@H](O[C@@H]4O[C@H](C(=O)O)[C@@H](O[C@H]5O[C@H](COS(=O)(=O)O)[C@@H](O)[C@H](O)[C@H]5NS(=O)(=O)O)[C@H](O)[C@H]4O)[C@H](OS(=O)(=O)O)[C@H]3NS(=O)(=O)O)[C@H](O)[C@H]2OS(=O)(=O)O)[C@H](O)[C@H]1NS(=O)(=O)O [arixtra, fondaparinux sodium]
- Glycosaminoglycan binding to annexin A1 immobilized on NTA SPR chip (annexin A1 [1]; glycosaminoglycans 5 or 50 µg/mL): bound less well

Compound: O=C[C@H](O)[C@@H](O)[C@H](O)[C@H](O)C(=O)O [glucuronic acid]
- Annexin A1 binding on glycan array (annexin A1 [2]): among the best recognized glycans

Compound: LacNAc
- Binding to annexin A1 immobilized on NTA SPR chip (annexin A1 [1]; carbohydrate flowed over): did not interact

Compound: [3OSO3^−][6OSO3^−]Galβ1-4[6OSO3^−]GlcNAcβ-Sp0 [compound 26]
- Annexin A1 binding on glycan array (annexin A1 [2]): strongest binder
- Annexin A1 binding on glycan array (annexin A1 [2]; listed as [3OSO3^− ][6OSO3^−]Galβ1-4[6OSO3^−]GlcNAcβ): best binder
